In ChEMBL document CHEMBL3576833, “Design and Synthesis of Acetylenyl Benzamide Derivatives as Novel Glucokinase Activators for the Treatment of T2DM” (ACS Med Chem Lett, 2015):
Active and inactive are the calls of the source. The rule behind the calls is not given here.

What was measured:
[1] = molecular target: T1, Hexokinase-1 (Homo sapiens) (UniProt P19367); experiment: Effect on hexokinase-1 (unknown origin)
T1 sequence (whole entry): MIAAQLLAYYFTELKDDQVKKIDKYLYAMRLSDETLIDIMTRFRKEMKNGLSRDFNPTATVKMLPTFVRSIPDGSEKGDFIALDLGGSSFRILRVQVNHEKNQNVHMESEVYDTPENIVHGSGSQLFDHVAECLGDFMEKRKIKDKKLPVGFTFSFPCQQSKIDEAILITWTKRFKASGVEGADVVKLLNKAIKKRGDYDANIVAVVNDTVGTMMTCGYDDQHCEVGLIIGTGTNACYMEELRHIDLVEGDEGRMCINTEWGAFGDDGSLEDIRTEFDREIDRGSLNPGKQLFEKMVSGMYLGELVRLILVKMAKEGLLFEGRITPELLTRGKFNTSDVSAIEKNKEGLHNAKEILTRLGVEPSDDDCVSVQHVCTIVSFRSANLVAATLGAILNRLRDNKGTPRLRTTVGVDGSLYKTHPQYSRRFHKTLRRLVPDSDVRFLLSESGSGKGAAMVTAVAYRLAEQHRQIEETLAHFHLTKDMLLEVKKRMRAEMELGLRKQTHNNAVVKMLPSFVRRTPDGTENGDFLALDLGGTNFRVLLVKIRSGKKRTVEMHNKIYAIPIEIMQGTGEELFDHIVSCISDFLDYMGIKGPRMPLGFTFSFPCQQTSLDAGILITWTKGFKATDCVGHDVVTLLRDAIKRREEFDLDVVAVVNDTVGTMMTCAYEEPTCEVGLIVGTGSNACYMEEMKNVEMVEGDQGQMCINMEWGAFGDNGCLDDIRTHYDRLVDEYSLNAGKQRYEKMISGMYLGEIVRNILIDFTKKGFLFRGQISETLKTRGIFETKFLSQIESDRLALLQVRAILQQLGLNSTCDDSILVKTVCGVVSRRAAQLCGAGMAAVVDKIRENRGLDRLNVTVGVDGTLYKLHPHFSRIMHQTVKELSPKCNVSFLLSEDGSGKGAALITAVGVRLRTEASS

[2] = molecular target: T2, Hexokinase-4 (Rattus norvegicus) (UniProt P17712); experiment: Activation of glucokinase in rat primary hepatocytes assessed as increase in 5.6 mM 2-deoxy-D-[3H]-glucose uptake after 4 hrs by scintillation counting analysis relative to control; assay type: cell-based; settings: Hepatocyte
T2 sequence (whole entry): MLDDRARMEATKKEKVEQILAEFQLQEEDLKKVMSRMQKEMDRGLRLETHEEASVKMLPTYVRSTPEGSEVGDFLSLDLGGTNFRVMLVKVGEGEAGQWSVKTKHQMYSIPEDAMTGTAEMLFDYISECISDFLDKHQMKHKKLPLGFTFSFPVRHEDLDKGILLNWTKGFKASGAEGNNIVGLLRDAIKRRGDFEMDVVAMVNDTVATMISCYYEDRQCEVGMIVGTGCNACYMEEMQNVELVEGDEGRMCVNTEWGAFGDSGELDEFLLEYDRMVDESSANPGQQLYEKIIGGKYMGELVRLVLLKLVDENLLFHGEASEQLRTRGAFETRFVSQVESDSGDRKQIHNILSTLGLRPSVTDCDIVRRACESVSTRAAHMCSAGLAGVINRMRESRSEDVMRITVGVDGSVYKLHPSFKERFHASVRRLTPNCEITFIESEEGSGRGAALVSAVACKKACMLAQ
Summary of the method: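 Rat primary hepatocytes; uptake measured under glucose stimulation, with glucose raised from 0 mM to 5.6 mM; activity expressed as fold increase in glucose uptake.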

[3] = molecular target: T3, Hexokinase-2 (Homo sapiens) (UniProt P52789); experiment: Effect on hexokinase-2 (unknown origin)
T3 sequence (whole entry): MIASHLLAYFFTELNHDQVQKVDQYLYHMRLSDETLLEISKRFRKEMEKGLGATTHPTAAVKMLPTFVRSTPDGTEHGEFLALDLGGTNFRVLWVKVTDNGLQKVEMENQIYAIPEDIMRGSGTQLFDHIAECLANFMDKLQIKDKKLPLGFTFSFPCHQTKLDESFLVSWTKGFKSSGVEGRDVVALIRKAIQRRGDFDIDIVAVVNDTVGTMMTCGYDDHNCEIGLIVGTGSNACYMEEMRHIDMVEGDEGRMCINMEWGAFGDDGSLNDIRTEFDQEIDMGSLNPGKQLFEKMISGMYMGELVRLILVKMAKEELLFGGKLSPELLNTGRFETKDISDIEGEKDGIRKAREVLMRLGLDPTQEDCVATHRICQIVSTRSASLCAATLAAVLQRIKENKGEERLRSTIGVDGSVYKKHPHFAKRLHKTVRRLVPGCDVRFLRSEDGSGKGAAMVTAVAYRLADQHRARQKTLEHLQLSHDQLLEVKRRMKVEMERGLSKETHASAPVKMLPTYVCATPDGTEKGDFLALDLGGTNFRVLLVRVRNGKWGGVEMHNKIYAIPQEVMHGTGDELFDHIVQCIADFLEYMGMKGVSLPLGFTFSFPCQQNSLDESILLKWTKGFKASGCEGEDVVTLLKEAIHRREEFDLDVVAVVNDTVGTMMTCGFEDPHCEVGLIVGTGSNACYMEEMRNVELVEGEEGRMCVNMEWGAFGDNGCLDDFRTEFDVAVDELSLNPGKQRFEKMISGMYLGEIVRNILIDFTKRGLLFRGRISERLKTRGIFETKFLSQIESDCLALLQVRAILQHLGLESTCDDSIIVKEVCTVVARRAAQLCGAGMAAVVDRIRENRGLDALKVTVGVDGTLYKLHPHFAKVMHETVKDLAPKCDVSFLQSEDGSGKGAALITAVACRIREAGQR

[4] = tested on: Mus musculus; experiment: Antidiabetic activity in po dosed C57BL/6J mouse assessed as blood glucose lowering effect administered 30 mins prior to glucose challenge measured over 180 mins by OGTT; assay type: functional, organism-based
Summary of the method: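 Oral glucose tolerance test in C57BL/6J mice with oral dosing. Blood glucose was followed after the glucose challenge, and the result was expressed as the % reduction in blood glucose AUC.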

[5] = molecular target: T4, Hexokinase-4 (Homo sapiens) (UniProt P35557); experiment: Activation of recombinant human pancreatic glucokinase using 10 mM glucose as substrate assessed as enzyme half maximal saturation concentration at 1 uM by G6PDH coupled assay
T4 sequence (whole entry): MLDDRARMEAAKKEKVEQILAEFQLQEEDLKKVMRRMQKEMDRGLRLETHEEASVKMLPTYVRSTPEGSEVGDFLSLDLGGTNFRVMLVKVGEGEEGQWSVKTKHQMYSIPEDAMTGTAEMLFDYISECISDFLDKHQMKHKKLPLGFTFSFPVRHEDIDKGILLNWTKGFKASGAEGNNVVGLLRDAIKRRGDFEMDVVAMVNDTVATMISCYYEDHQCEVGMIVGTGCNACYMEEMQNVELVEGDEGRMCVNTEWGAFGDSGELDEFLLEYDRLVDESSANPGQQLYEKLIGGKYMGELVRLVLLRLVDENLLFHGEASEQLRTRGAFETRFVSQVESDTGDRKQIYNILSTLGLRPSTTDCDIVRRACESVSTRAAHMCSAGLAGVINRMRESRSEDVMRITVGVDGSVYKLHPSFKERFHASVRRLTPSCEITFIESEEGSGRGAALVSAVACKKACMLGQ

[6] = molecular target: T2, Hexokinase-4 (Rattus norvegicus); experiment: Activation of glucokinase in 0 to 5.6 mM glucose-stimulated Sprague-Dawley rat pancreatic islets assessed as increase in insulin secretion after 1 hr by ELISA relative to control
[7] = tested on: Mus musculus; experiment: Antidiabetic activity in C57BL/6J mouse assessed as reduction of blood glucose level at 10 mg/kg, po after 60 mins by fasted glucose tolerance test; assay type: functional, organism-based
Summary of the method: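 Fasted glucose tolerance test in C57BL/6J mice. Animals were fasted and dosed orally, with no glucose challenge. Blood glucose was measured at 60 min.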

Row | SMILES | fold change (FC) [2] | Activity [5] [mM] | also measured
1 | COCC#Cc1cc(O[C@@H](C)COC)cc(C(=O)Nc2ccn(C)n2)c1 | 1.71 | 4.04 | –
2 | COC[C@H](C)Oc1cc(C#Cc2ccc(N)cc2)cc(C(=O)Nc2ccn(C)n2)c1 | 2.05 | 0.73 | –
3 | COC[C@H](C)Oc1cc(C#Cc2cccc(NCCN(C)C)c2)cc(C(=O)Nc2ccn(C)n2)c1 | 2.03 | 0.17 | –
4 | COC[C@H](C)Oc1cc(C#Cc2ccc3[nH]ccc3c2)cc(C(=O)Nc2ccn(C)n2)c1 | 1.99 | 0.46 | –
5 | COC[C@H](C)Oc1cc(C#Cc2cccc(NCCn3ccnc3C)c2)cc(C(=O)Nc2ccn(C)n2)c1 | 2.36 | 0.9 | –
6 | COC[C@H](C)Oc1cc(C#Cc2cccc(NCCN3CCOCC3)c2)cc(C(=O)Nc2ccn(C)n2)c1 | 2.62 | 0.55 | –
7 | COC[C@H](C)Oc1cc(C#Cc2cccc(NCCN3CCCC3)c2)cc(C(=O)Nc2ccn(C)n2)c1 | 2.83 | 0.51 | –
8 | COC[C@H](C)Oc1cc(Oc2cnc(C(=O)N3CCC3)cn2)cc(C(=O)Nc2cnc(C)cn2)c1 | – | – | Activity [7]: Active
9 | COC[C@H](C)Oc1cc(C#Cc2cccc(OCCN3CCOCC3)c2)cc(C(=O)Nc2ccn(C)n2)c1 | 1.89 | 0.35 | –
10 | COC[C@H](C)Oc1cc(C#CCN(C)C)cc(C(=O)Nc2ccn(C)n2)c1 | 1.31 | 5.51 | –
11 | COC[C@H](C)Oc1cc(C#Cc2ccc3c(c2)OCO3)cc(C(=O)Nc2ccn(C)n2)c1 | 2.64 | 2.13 | –
12 | COC[C@H](C)Oc1cc(C#Cc2ccccc2OC)cc(C(=O)Nc2ccn(C)n2)c1 | 2.64 | 0.73 | –
13 | CCN(CC)c1cccc(C#Cc2cc(O[C@@H](C)COC)cc(C(=O)Nc3ccn(C)n3)c2)c1 | 1.91 | 2.01 | –
14 | COC[C@H](C)Oc1cc(C#CCOC2CCCCO2)cc(C(=O)Nc2ccn(C)n2)c1 (stereo partly specified) | 2.5 | 0.55 | –
15 | COC[C@H](C)Oc1cc(C#CCNc2ncccn2)cc(C(=O)Nc2ccn(C)n2)c1 | 2.37 | 3.88 | –
16 | COC[C@H](C)Oc1cc(C#Cc2cccc(NCCN3CCCCC3)c2)cc(C(=O)Nc2ccn(C)n2)c1 | 2.79 | 0.61 | –

Continued, in another order:

Row | fold change (FC) [2] | Activity [5] [mM] | SMILES | also measured
17 | 2.16 | 0.84 | COC[C@H](C)Oc1cc(C#Cc2cccc(N)c2)cc(C(=O)Nc2ccn(C)n2)c1 | Activity [1]: inactive; Activity [3]: inactive; Activity [4]: Dose-dependent effect; fold change (FC) [6]: 2.13
18 | 1.57 | 1.37 | COC[C@H](C)Oc1cc(C#Cc2cccc(O)c2)cc(C(=O)Nc2ccn(C)n2)c1 | –
19 | 2.36 | 2.25 | COC[C@H](C)Oc1cc(C#Cc2cccc(OCCN3CCCCC3)c2)cc(C(=O)Nc2ccn(C)n2)c1 | –
20 | 2.43 | 0.76 | COC[C@H](C)Oc1cc(C#Cc2cccc(N(C)C)c2)cc(C(=O)Nc2ccn(C)n2)c1 | –
21 | 1.75 | 0.95 | COC[C@H](C)Oc1cc(C#Cc2cccc(OCC#N)c2)cc(C(=O)Nc2ccn(C)n2)c1 | –
22 | 2.03 | 1.84 | COC[C@H](C)Oc1cc(C#Cc2cccc(OC(C)C)c2)cc(C(=O)Nc2ccn(C)n2)c1 | –
23 | 2.43 | 0.73 | COC[C@H](C)Oc1cc(C#Cc2cccc(OCCN3CCCC3)c2)cc(C(=O)Nc2ccn(C)n2)c1 | –
24 | 2.18 | 1.23 | COCCNc1cccc(C#Cc2cc(O[C@@H](C)COC)cc(C(=O)Nc3ccn(C)n3)c2)c1 | –
